Measured values gathered from unrelated publications.
Protocols differ between the studies behind these lines.
Target: Tyrosine-protein kinase SYK (SYK, Homo sapiens, UniProt P43405)

| Structure (SMILES) | effect on | mode | method | concentration | endpoint | result |
| --- | --- | --- | --- | --- | --- | --- |
| Cc1nc(Cc2cccc(C(F)(F)F)c2)sc1-c1ccc(C(N)=O)nc1 | cell-free assay |  | competition with immobilised ligand | 1 µM | remaining binding | 100% |
| O=C1NC(=O)c2cc(Nc3ccc(F)cc3)c(Nc3ccc(F)cc3)cc21 | cell-free assay |  |  | 0.5 µM | remaining signal | 98.8% |
| O=C(Nc1cnn(-c2csc(C(=O)NC3COC3)c2)c1)Nc1c(F)cccc1Cl | enzyme activity | inhibitor |  | 5 µM | remaining activity | 90.3% |
| Cc1ccc(Nc2nccc(N(C)c3ccc4c(C)n(C)nc4c3)n2)cc1S(N)(=O)=O | enzyme activity | inhibitor |  | 0.3 µM | inhibition | 21% |
| O=C(N1CCS(=O)(=O)CC1)N1C[C@H](c2ccc(OC(F)(F)F)cc2)C[C@H](c2nc(C3CC3)no2)C1 | cell-free assay |  | competition with immobilised ligand | 1 µM | remaining binding | 100% |
| CC(C)(C)c1nc2c(s1)c1nc(N)ncc1c1ccc(NS(=O)(=O)c3c(F)cccc3F)c(F)c12 | enzyme activity | inhibitor | radiometric | 1 µM | remaining activity | 95% |
| Cn1cc(Cl)c2c(Oc3c(F)cc(Nc4cc(Cl)nc(N)n4)cc3F)ccnc21 | cell-free assay |  | competition with immobilised ligand | 0.1 µM | remaining binding | 100% |
| O=C(Nc1cnn(-c2csc(C(=O)NC3COC3)c2)c1)Nc1ccccc1Cl | enzyme activity | inhibitor |  | 5 µM | remaining activity | 101% |
| N#CCCc1ccc2c(c1)-c1[nH]c3ccc([N+](=O)[O-])cc3c1CC(=O)N2 | cell-free assay |  |  | 0.5 µM | remaining signal | 58% |
| CC(C)CC(=O)N1CCc2nc(-c3ccc(Br)cc3)nc(N(C)Cc3ccccc3)c2C1 | cell-free assay |  | competition with immobilised ligand | 0.1 µM | remaining binding | 100% |
| Nc1nc(Nc2ccccc2)sc1C(=O)c1c(F)cccc1F | enzyme activity | inhibitor |  | 10 µM | remaining activity | 37% |
| Nc1ncnc2occ(-c3ccc(NC(=O)Nc4cc(C(F)(F)F)ccc4F)cc3)c12 | cell-free assay | inhibitor |  | 20 µM | remaining signal | 2.4% |
| CN(c1ncccc1CNc1nc(Nc2ccc3c(c2)CC(=O)N3)ncc1C(F)(F)F)S(C)(=O)=O | enzyme activity | inhibitor |  | 1 µM | inhibition | 91.7% |
| COc1ccc(COc2ccc(Cc3cnc(N)nc3N)cc2OC)cc1 | cell-free assay |  |  | 0.5 µM | remaining signal | 89% |
| C[C@H](c1ccnc(Nc2nc3ccc(-c4cc(N(C)C)ncn4)cc3[nH]2)c1)N1CCN(C(=O)CC(F)(F)F)CC1 | binding |  | competition with immobilised ligand | 0.1 µM | remaining binding | 31% |
| Cc1ccc(NC(=O)c2ccc(C)c(C(F)(F)F)c2)cc1C#Cc1nn(C2CCC(O)CC2)c2ncnc(N)c12 (stereo not shown) | cell-free assay |  |  | 10 µM | remaining signal | 95% |

| Structure (SMILES) | effect on | mode | method | concentration | endpoint | result |
| --- | --- | --- | --- | --- | --- | --- |
| CNC(=O)c1cc(Oc2ccc(NC(=O)Nc3ccc(Cl)c(C(F)(F)F)c3)cc2)ccn1 | enzyme activity | inhibitor |  | 0.3 µM | inhibition | 3% |
| Cc1ccc(C(=O)NCc2ccsc2)cc1C#Cc1cn(C(C)C)c2ncnc(N)c12 | enzyme activity | inhibitor |  | 1 µM | activity vs control | 91% |
| CCCS(=O)(=O)Nc1ccc(F)c(C(=O)c2c[nH]c3ncc(-c4ccc(Cl)cc4)cc23)c1F | enzyme activity | inhibitor |  | 1 µM | inhibition | < 10% |
| CN(C)C1CCN(CC#Cc2nn(C3CCCC3)c3nc(NCc4ccccc4)ncc23)C1 (stereo not shown) | enzyme activity | inhibitor | FRET | 10 µM | inhibition | -1% |
| Cn1nc(C(=O)NCc2ccc(C(=O)O)cc2)cc1-c1ccc2[nH]ccc2c1 | cell-free assay |  | competition with immobilised ligand | 0.1 µM | remaining binding | 81% |
| Cc1cnc(NC2CCOCC2)nc1-n1cnc(C(=O)NC(CN)c2cc(F)cc(Cl)c2)c1 (stereo not shown) | enzyme activity | inhibitor | radiometric | 1 µM | remaining activity | 94% |
| CS(=O)(=O)Nc1cccc(-c2csc(NC(=O)CSc3nc4nccnc4c(=O)n3CCc3ccccc3)n2)c1 | enzyme activity | inhibitor |  | 10 µM | inhibition | -1% |
| CN(c1ccnc(CNc2nc(Nc3ccc4c(c3)CC(=O)N4)ncc2C(F)(F)F)n1)S(C)(=O)=O | cell-free assay |  | competition with immobilised ligand | 1 µM | remaining binding | 5.7% |
| COc1cc(Nc2cnc(C#N)c(O[C@H](C)CN(C)C)n2)ncc1-c1cnn(C)c1 | enzyme activity | inhibitor | radiometric | 1 µM | remaining activity | 93% |
| Cc1c(NC(=O)c2cc(C(N)=O)nc3cc(F)ccc23)c(C(F)(F)F)nn1Cc1ccc(C#N)cc1 | cell-free assay |  | competition with immobilised ligand | 1 µM | remaining binding | 95% |
| FC(F)c1nc2ccccc2n1-c1nc(N2CCOCC2)nc(N2CCOCC2)n1 | enzyme activity | inhibitor |  | 10 µM | remaining activity | 85% |
| C=CC(=O)Nc1cc(Nc2nccc(Nc3cc(Cl)c(F)cc3C(C)(C)O)n2)c(OC)cc1N1CC[C@@H](N(C)C)C1 | enzyme activity | inhibitor |  | 1 µM | inhibition | 14% |
| COc1cc2ncnc(Nc3ccc(Oc4ccccc4)cc3C)c2cc1OC | enzyme activity | inhibitor |  | 1 µM | inhibition | 1% |
| FC(F)(F)Oc1cccc(-c2cnc3ccc(-c4ccncc4)nn23)c1 | enzyme activity | inhibitor | radiometric | 1 µM | activity vs control | 72% |
| Cc1ccc(C(=O)Nc2ccc(CN3CCN(C)CC3)c(C(F)(F)F)c2)cc1C#Cc1cnc2cccnn12 | enzyme activity | inhibitor |  | 23.5 nM | remaining activity | 99% |
